Consider 15 molecules from PubChem BioAssay AID504349 (Southern Research Specialized Biocontainment Screening …, 2011).

pIC50: −log10 of the molar value. The source made the active and inactive calls. The rule behind the calls is not given here.

The first experiment concerns E. coli EV36 K1, T7 phage lysis, OD600 3 h. The experiment can be described thus: OD600 growth after T7 infection, EV36 – E. coli EV36 K1, powder samples, selectivity assay for bacterial capsule biogenesis inhibitors, dose response (AID 504349).
Details: not given
The method in brief:
(§1)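 Material: E. coli EV36 K1:K-12 hybrid cells; Amount: overnight culture diluted 1:100; Compound dosing: 0.39–100 µM final, 1% DMSO; Timing: compound pre-exposure 1.5 h at 37 °C shaking, 3 h post-phage; Detection: optical density at 600 nm, bacterial growth absorbance; Repeats: quadruplicate wells.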
For `O=C(NCc1cc([N+](=O)[O-])ccc1O)c1cccnc1Sc1ccccc1`, the negative-log IC50 (pIC50) (usually the IC50 on a negative log10 scale, so that one unit is a factor of ten) is 5.34.
As for `CC1=NN2C(=N)/C(=C\c3ccc(SCc4ccco4)o3)C(=O)N=C2S1`, the pIC50 is 5.82.
Same read-out and setting: in the case of `O=C(COc1ccc(Cl)cc1Cl)Nc1ccc(C(=O)Nc2ccccc2C(=O)O)cc1` it was 5.54.
As to `O=C(Nc1ccncc1)c1ccc2ncsc2c1`, the negative logarithm of the IC50 (pIC50) is greater than 6.41.
On the same count and under the same terms, in the case of `CCOc1ccc(-c2cc(NC(=O)c3c(F)cccc3F)c(C(=O)O)s2)cc1` it was greater than 6.41; in that of `CC1(C(=O)O)CCC(C(=O)Nc2ccc3ccccc3c2)C1(C)C` (stereo not given), 5.07.
For the molecule `O=C(ONc1ccc(N=NC(=O)c2ccccc2O)cc1)c1ccccc1`, the pIC50 is greater than 6.41.
Still for that read-out and setting: in the case of `O=C(NCc1cc([N+](=O)[O-])ccc1O)c1cccnc1Sc1ccccc1Cl` it was 5.74.
On to `COc1ccc2nc(NC(=O)c3ccc(Br)s3)sc2c1`, for which the negative logarithm of the IC50 (pIC50) is greater than 6.41.

System in a further experiment: not listed separately
Described as above. The following applies: E. coli EV36 K1, T7 phage lysis, OD600 3 h; at 100 µM (top of the series). An outline of the steps: as §1
Take `COc1ccc(OC)c(-c2cc(C(=O)O)c3cc4ccccc4cc3n2)c1`: the phage lysis inhibition (viability) was 99% (inactive).
Take `Cc1cc(C)c2c(=O)c(-c3cc(C(=O)O)c4cc5ccccc5cc4n3)coc2c1`: the phage lysis inhibition (viability) was 107% (inactive).
The same measure, in the same setting: next, `O=C(O)c1cc(-c2cccc(Cl)c2)nc2cc3ccccc3cc12`: 101% (inactive); `O=C(O)c1cc(-c2c[nH]c3ccccc23)nc2cc3ccccc3cc12`: 101% (inactive); `Cc1ccc(C2c3c(oc4cc(C)c(C)cc4c3=O)C(=O)N2CCCN2CCOCC2)cc1` (stereo not given): 91.7% (inactive).
On the same count and under the same terms, next, `C=CCOc1ccc(C2c3c(oc4ccccc4c3=O)C(=O)N2CCCN2CCOCC2)cc1` (stereo not given): 97.4% (inactive).
